ChEMBL document CHEMBL1141653, “New bis(2-aminoimidazoline) and bisguanidine DNA minor groove binders with potent in vivo antitrypanosomal and antiplasmodial activity” (J Med Chem, 2008)
Calls of active or inactive are those of the source. The calls are words filed in the database; no cut-off is given here.

Experiments:
[1] = system: Trypanosoma brucei rhodesiense; experiment: Antitrypanosomal activity against Trypanosoma brucei rhodesiense STIB900; type: functional, organism-based
Outline: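 Bloodstream forms (10⁴ per well) in MEM with 15% heat-inactivated horse serum, 25 mM HEPES, 2-mercaptoethanol, hypoxanthine. 3-fold serial dilutions from 90 to 0.123 µg/mL, in duplicate. Incubation 72 h at 37 °C, 5% CO₂. Resazurin then added for 2–4 h more. Fluorescence read at ex 536 / em 588 nm.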

Plasmodium falciparum = experiment: Antiplasmodial activity against Plasmodium falciparum K1 in [3H]hypoxanthine incorporation assay; type: functional, organism-based; settings: K1, 72 h
Outline: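 K1 erythrocytic stages in RPMI 1640 without hypoxanthine with AlbuMax, human A⁺ red cells at 2.5% hematocrit, 0.3% parasitemia. Compounds taken from 10 mg/mL DMSO stock, tested as serial doubling dilutions at 37 °C in 4% CO₂/3% O₂/93% N₂. After 48 h, ³H-hypoxanthine (0.5 µCi) added for 24 h more; incorporation by scintillation counting. IC₅₀ from sigmoidal curves.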

L6 = experiment: Cytotoxicity against rat L6 cells; type: cell-based
[2] = Selectivity index, ratio of IC50 for rat L6 cells to IC50 for Trypanosoma brucei rhodesiense STIB900; type: functional
Outline: (§1)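 Ratio of the IC₅₀ on L-6 rat skeletal myoblasts to the parasite IC₅₀. Cytotoxicity measured in RPMI 1640 with L-glutamine and 10% FBS, serial dilutions 90 to 0.123 µg/mL, duplicate. After 72 h, Alamar blue (resazurin) added for 2 h. Fluorescence read at ex 536 / em 588 nm.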

[3] = Selectivity index, ratio of IC50 for rat L6 cells to IC50 for Plasmodium falciparum K1; type: functional; outline: as §1
Mus musculus = experiment: Toxicity in Plasmodium berghei ANKA infected NMRI mice (Mus musculus) at 50 mg/kg, intraperitoneally for 4 days; type: organism-based; set-up: dose 50 mg/kg, route intraperitoneal; settings: in vivo, ip, 96 h
Outline: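 Toxicity recorded in the P. berghei ANKA model. Female NMRI mice (20–22 g), three per group, infected iv with 2 × 10⁷ parasitized erythrocytes. Compound in DMSO diluted 10-fold in water, dosed ip at 4, 24, 48 and 72 h post-infection. Survival followed up to 30 days after infection.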

[4] = Binding affinity for DNA assessed as thermal melting temperature
Outline: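 Thermal melting of poly(dA)·poly(dT): DNA at 40 µM base with compound at 12 µM (ratio 0.3) in MES 0.01 M / EDTA 0.001 M buffer, pH 6.25. A260 followed from 20 to 95 °C at 0.5 °C/min. Value is ΔTm.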

Ferriprotoporphyrin IX [5] = experiment: Inhibition of ferriprotoporphyrin 9 biomineralization at 1 mg/ml; type: functional
Outline: (§2)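 β-Hematin formation: hemin chloride (0.5 mg/mL in DMSO) with 0.5 M sodium acetate pH 4.4 and drug dilutions, 37 °C for 18–24 h. Pellet washed with DMSO, dissolved in 0.1 N NaOH, A405 read. Percent inhibition relative to solvent control. IC₅₀ derived, or percent inhibition at 1 mg/mL (highest concentration) given when no IC₅₀.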

Ferriprotoporphyrin IX [6] = experiment: Inhibition of ferriprotoporphyrin 9 biomineralization; type: functional; outline: as §2
Plasmodium berghei [7] = experiment: Antiplasmodial activity as survival against Plasmodium berghei ANKA infection in NMRI mice (Mus musculus) at 50 mg/kg intraperitoneal dose for 4 days
Plasmodium berghei [8] = experiment: Antiplasmodial activity against Plasmodium berghei ANKA infected NMRI mice (Mus musculus) as reduced parasitemia at 50 mg/kg intraperitoneal dose after 4 days; set-up: scale not given: the % may be the effect or the level left
[9] = system: Trypanosoma brucei rhodesiense; experiment: Antitrypanosomal activity against Trypanosoma brucei rhodesiense STIB900 infected NMRI mouse assessed as survival of animals administered at 20 mg/kg, ip after 4 days; type: functional; settings: route intraperitoneal
Outline: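 Mice infected ip with 2 × 10⁴ bloodstream forms of T. b. rhodesiense STIB900. Groups of four treated ip on days 3–6, untreated control group. Parasitemia checked every second day to day 14, then twice weekly to day 60. Deaths recorded for mean survival time. Surviving aparasitemic mice at 60 days counted as cured.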

[10] = system: Trypanosoma brucei rhodesiense; experiment: Antitrypanosomal activity against Trypanosoma brucei rhodesiense STIB900 infected NMRI mouse assessed as number of cured animals at 20 mg/kg, ip after 4 days; type: functional, organism-based; set-up: dose 20 mg/kg
Outline: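 Mice infected ip with 2 × 10⁴ STIB900 bloodstream forms. Groups of four treated ip on days 3–6, with an untreated control group. Parasitemia checked every second day to day 14, then twice weekly to day 60. Mice surviving and aparasitemic at 60 days counted as cured.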

[11] = system: Plasmodium berghei (ANKA); experiment: Antiplasmodial activity against parasitemia in Plasmodium berghei ANKA infected NMRI mice (Mus musculus) at 5 mg/kg intraperitoneal dose after 4 days
[12] = system: Plasmodium berghei (ANKA); experiment: Antiplasmodial activity as survival against Plasmodium berghei ANKA infection in NMRI mice (Mus musculus) at 10 mg/kg intraperitoneal dose for 4 days
[13] = system: Plasmodium berghei (ANKA); experiment: Antiplasmodial activity against parasitemia in Plasmodium berghei ANKA infected NMRI mice (Mus musculus) at 10 mg/kg intraperitoneal dose after 4 days
[14] = system: Plasmodium berghei (ANKA); experiment: Antiplasmodial activity as survival against Plasmodium berghei ANKA infection in NMRI mice (Mus musculus) assessed at 5 mg/kg intraperitoneal dose for 4 days
[15] = system: Plasmodium berghei (ANKA); experiment: Antiplasmodial activity as survival against Plasmodium berghei ANKA infection in NMRI mice (Mus musculus) at 20 mg/kg intraperitoneal dose for 4 days
[16] = system: Plasmodium berghei (ANKA); experiment: Antiplasmodial activity against parasitemia in Plasmodium berghei ANKA infected NMRI mice (Mus musculus) at 20 mg/kg intraperitoneal dose after 4 days
Plasmodium berghei [17] = experiment: Antiplasmodial activity as survival against Plasmodium berghei ANKA infection in NMRI mice (Mus musculus) at 30 mg/kg intraperitoneal dose for 4 days
Plasmodium berghei [18] = experiment: Antiplasmodial activity against parasitemia in Plasmodium berghei ANKA infected NMRI mice (Mus musculus) at 30 mg/kg intraperitoneal dose after 4 days

| Compound | IC50 [1] | IC50 (Plasmodium falciparum) | IC50 (L6) | Ratio IC50 [2] | Ratio IC50 [3] | ΔTm [4] | inhibition (Ferriprotoporphyrin IX [5]) | IC50 (Ferriprotoporphyrin IX [6]) | Survival [9] | also measured |
| --- | --- | --- | --- | --- | --- | --- | --- | --- | --- | --- |
| Cl.N=C(N)Nc1ccc(C2CCN(c3ccc(NC(=N)N)cc3)CC2)cc1 | 217 nM | 41 nM | 24000 nM | 111 | 585 | 30 °C | 0% | – | – | Activity (Mus musculus): Toxic |
| c1cc(Sc2ccc(NC3=NCCN3)cc2)ccc1NC1=NCCN1 | 386 nM | 25 nM | 23300 nM | 60 | 932 | 24.1 °C | – | 952000 nM | – | Survival (Plasmodium berghei [7]): 11.3 days; Activity (Plasmodium berghei [8]): 97.5% |
| Cl.c1cc(C2CCN(c3ccc(NC4=NCCN4)cc3)CC2)ccc1NC1=NCCN1 | 38 nM | 11 nM | 132000 nM | 3474 | 12000 | 35 °C | 0% | – | >47.25 days | – |
| Cl.N=C(N)Nc1ccc(NC(=O)Nc2ccc(NC(=N)N)cc2)cc1 | 187 nM | 96 nM | > 235000 nM | >1256 | >2547 | 24.1 °C | 0% | – | – | Activity (Mus musculus): Toxic |
| Cl.O=C(Nc1ccc(NC2=NCCN2)cc1)Nc1ccc(NC2=NCCN2)cc1 | 122 nM | 28 nM | 104000 nM | 852 | 3714 | 31 °C | – | 393000 nM | >60 days | Activity [10]: Active |
| CCOC(CNC(=N)Nc1ccc(Nc2ccc(NC(=N)NCC(OCC)OCC)cc2)cc1)OCC | 228 nM | 113 nM | > 175000 nM | >767 | >1548 | 13.6 °C | – | 162000 nM | – | – |
| N=C(N)Nc1ccc2c(c1)Cc1ccc(NC(=N)N)cc1C2 | 50 nM | 8.8 nM | 730 nM | 15 | 83 | 31.1 °C | 0% | – | – | Activity (Mus musculus): Toxic |
| N=C(N)Nc1ccc(CCc2ccc(NC(=N)N)cc2)cc1 | 45 nM | 19 nM | 1090 nM | 24 | 57 | 26.1 °C | 0% | – | – | Activity (Mus musculus): Toxic |
| c1cc(NC2=NCCN2)ccc1CCc1ccc(NC2=NCCN2)cc1 | 54 nM | 16 nM | 34900 nM | 646 | 2181 | 31.2 °C | 0% | – | >60 days | Activity [10]: Active |
| Cl.Cl.O=C(Nc1ccc(NC2=NCCN2)cc1)c1ccc(NC2=NCCN2)cc1 | 25 nM | 28 nM | 193000 nM | 7720 | 6893 | 47.1 °C | – | 705000 nM | >60 days | Activity [10]: Active |
| CCN(CC)CCCC(C)Nc1ccnc2cc(Cl)ccc12 (configuration not stated) [CHLOROQUINE] | – | – | – | – | – | – | – | 17900 nM | – | Activity [11]: 99.6%; Survival [12]: 20 days; Activity [13]: 99.6%; Survival [14]: 9 days |
| N=C(N)Nc1ccc(N2CCN(c3ccc(NC(=N)N)cc3)CC2)cc1 | 270 nM | 15.2 nM | 46400 nM | 172 | 3053 | 27.8 °C | 0% | – | – | Survival [15]: 7 days; Activity [16]: 42.48% |
| c1cc(Oc2ccc(NC3=NCCN3)cc2)ccc1NC1=NCCN1 | 467 nM | 38 nM | 41000 nM | 88 | 1079 | 27.1 °C | 0% | – | – | Survival (Plasmodium berghei [17]): 7 days; Activity (Plasmodium berghei [18]): 44.1% |
| Cl.Cl.N=C(N)Nc1ccc(NC(=O)c2ccc(NC(=N)N)cc2)cc1 | 36 nM | 55 nM | 11500 nM | 319 | 209 | 40.1 °C | 0% | – | >60 days | Activity [10]: Active |
| CCCCC[P+](CCCCC)(CCCCC)Cc1ccc(C(=O)c2ccc(C[P+](CCCCC)(CCCCC)CCCCC)cc2)cc1.[Br-].[Br-] | 414 nM | 53 nM | 11800 nM | 29 | 223 | 1.2 °C | – | 219000 nM | – | – |
| c1cc(N2CCN(c3ccc(NC4=NCCN4)cc3)CC2)ccc1NC1=NCCN1 | 118 nM | 12.3 nM | 104000 nM | 881 | 8455 | 38.8 °C | – | 128000 nM | – | Survival [15]: 7 days; Activity [16]: 0% |
| c1cc(NC2=NCCN2)ccc1Cc1ccc(NC2=NCCN2)cc1 | 897 nM | 15.7 nM | 63600 nM | 71 | 4051 | 18.8 °C | – | – | – | Survival [15]: 6.7 days; Activity [16]: 8.9% |
| c1cc2c(cc1NC1=NCCN1)Cc1ccc(NC3=NCCN3)cc1C2 | 60 nM | 18.6 nM | 37200 nM | 620 | 2000 | 33.2 °C | – | 161000 nM | >60 days | Activity [10]: Active |
| c1cc(Nc2ccc(NC3=NCCN3)cc2)ccc1NC1=NCCN1 | 69 nM | 8.8 nM | 212000 nM | 3072 | 24000 | 38.5 °C | – | 429000 nM | – | Survival [15]: 7 days; Activity [16]: 65.51% |
